This is an account of results in PubChem BioAssay.

SMILES strings stand for the structures. Activity calls are given as the source filed them.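 The calls were made as follows, unless noted: active = inhibition at or above 50% at 10 µM; inactive = inhibition below 50%.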

Test [1] can be described thus: inhibitors of TNFa-induced NFkB p65 translocation, primary screen, imaging, HUVEC, MLSMR starter and 10KST1 sets (AID 438;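 active = inhibition above 20% together with a positive visual image hit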;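 also: compound added about 3h40 before a 20 min TNFalpha stimulation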;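 as to inhibition: signal is the nuclear over cytoplasmic p65 intensity ratio per well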). The following applies: HUVEC TNFa-induced p65 nuclear translocation; cell count: measured here: nuclei count (cytotoxicity indicator), at 2.08 µM; inhibition: at 2 µM, stronger effect = higher value, 0% TNFa-plus-vehicle, 100% no-TNFa wells.
A short description of test [2]: inhibitors of mutant huntingtin aggregation, primary screen, imaging, exon1htt(103Q)mCFP cells, high-content imaging (AID 483;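 active = visual image review flags a hit and inhibition of aggregation exceeds 20%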;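 also: compound exposure lasted 3 days before fixation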;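 as to nuclei count: percent of the per-plate median nuclei count of sample wells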). The following applies: exon1htt(103Q)mCFP cell line, aggregate imaging, at 2 µM; inhibition of aggregation: stronger effect = higher value; nuclei count: measured here: cell count, toxicity.
The nature of test [3]: inhibitors of E-selectin induction by TNFa, primary screen, imaging, HUVEC, immunofluorescence, MLSMR starter and 10KST1 sets (AID 487;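 active = visually confirmed hit in the image check and inhibition above 20%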;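 as to inhibition: signal is fraction of cell area covered by stained E-selectin grains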;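 as to nuclei count: 100% = median nuclei count of all wells on the same plate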). The following applies: HUVEC TNFalpha-induced E-selectin immunofluorescence imaging, at 2 µM; inhibition: stronger effect = higher value; nuclei count: measured here: cell number, toxicity.
The target of test [4] is Voltage-gated potassium channel subunit beta-2 (Rattus norvegicus) (UniProt P62483). The test is described as follows: KvBeta enzyme negative modulators, primary screen, biochemical, NADPH fluorescence (AID 622;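 active = fluorescence slope higher than the sample average by over 3 SD, cut at about -0.22 in these data, passing the limit was not always enough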;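 also: slope of raw intensity against log time taken from 70 to 1610 s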). The settings on record: recombinant KvBeta, 4-cyanobenzaldehyde reduction, at 10 µM, stronger effect = higher value.
Test [5] has the same target. The test can be described thus: KvBeta positive modulators, primary screen, biochemical, NADPH fluorescence (AID 623;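 active = NADPH fluorescence slope more negative than the mean of all samples by about 3 SD, 99.7% confidence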;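 also: fluorescence intensity change per second fitted from 20 to 320 s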). The following applies: Recombinant KvBeta, NADPH fluorescence decrease slope, 10 min; at 10 µM; stronger effect = lower value.
Test [6] deals with Muscarinic acetylcholine receptor M4 (Homo sapiens) (UniProt P08173). The test can be described thus: compounds altering M4/GIRK thallium flux, either direction, primary screen, M4 allosteric agonist project, cell-based, HEK293 M4/GIRK, BTC-AM (AID 625;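 active = fluorescence slope after compound addition differing from the mean of all tested samples at 99.7% confidence, mostly higher but some lower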;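 also: thallium influx through GIRK channels coupled to M4 in HEK293 cells with BTC-AM dye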). The settings on record: at 10 µM, actives lie on both sides. An outline of the steps: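 Material: M4/GIRK1/GIRK2 stable HEK293 cell line. Medium: pH 7.3 thallium assay buffer. Dosing: single compound concentration, 10 µM final. Schedule: 1 h dye loading, 2 min kinetic read. Measured by: kinetic fluorescence with BTC-AM dye. Read-out: post-addition slope, 15–24 s, of baseline-normalized fluorescence. Benchmarks: carbachol and DMSO controls.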

Test [7] is described as follows: inhibitors of Sendai virus-induced IRF3 signaling, primary screen, TLR/RLR signaling modifier project, cell-based, Sendai virus stimulus, luciferase, 10K MLSCN set (AID 602276).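 Also: firefly luciferase from ISG56 promoter only with Renilla not read in this screen; 0% = Sendai virus plus DMSO and 100% = medium plus DMSO without virus.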 The settings on record: HEK293 RL24 IRF3 luciferase reporter, at 10 µM, stronger effect = higher value.
The nature of test [8]: inhibitors of poly I:C-induced TLR3 signaling, primary screen, cell-based, poly I:C stimulus, luciferase, 10K MLSCN set (AID 602277;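 active = inhibition of the reporter signal at or above 50%; inactive = inhibition below 50%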). The settings on record: HEK293-TLR3 RL24 IRF3 luciferase reporter, at 10 µM, stronger effect = higher value.

Sequence of Muscarinic acetylcholine receptor M4 (Homo sapiens) (P08173 whole entry, looked up): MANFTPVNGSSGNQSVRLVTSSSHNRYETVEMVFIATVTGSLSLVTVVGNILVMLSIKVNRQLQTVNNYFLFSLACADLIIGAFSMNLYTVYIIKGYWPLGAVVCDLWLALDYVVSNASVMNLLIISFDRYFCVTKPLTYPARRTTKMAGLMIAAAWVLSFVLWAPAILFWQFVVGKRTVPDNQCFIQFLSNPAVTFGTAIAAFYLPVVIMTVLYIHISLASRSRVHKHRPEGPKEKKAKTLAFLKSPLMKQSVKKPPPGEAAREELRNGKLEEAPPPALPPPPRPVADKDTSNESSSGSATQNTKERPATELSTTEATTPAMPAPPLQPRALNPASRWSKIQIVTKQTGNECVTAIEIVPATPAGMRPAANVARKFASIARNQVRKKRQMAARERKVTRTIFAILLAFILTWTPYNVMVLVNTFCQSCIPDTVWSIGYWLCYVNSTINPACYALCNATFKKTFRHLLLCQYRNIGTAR
Sequence of Voltage-gated potassium channel subunit beta-2 (Rattus norvegicus) (P62483 whole entry, looked up): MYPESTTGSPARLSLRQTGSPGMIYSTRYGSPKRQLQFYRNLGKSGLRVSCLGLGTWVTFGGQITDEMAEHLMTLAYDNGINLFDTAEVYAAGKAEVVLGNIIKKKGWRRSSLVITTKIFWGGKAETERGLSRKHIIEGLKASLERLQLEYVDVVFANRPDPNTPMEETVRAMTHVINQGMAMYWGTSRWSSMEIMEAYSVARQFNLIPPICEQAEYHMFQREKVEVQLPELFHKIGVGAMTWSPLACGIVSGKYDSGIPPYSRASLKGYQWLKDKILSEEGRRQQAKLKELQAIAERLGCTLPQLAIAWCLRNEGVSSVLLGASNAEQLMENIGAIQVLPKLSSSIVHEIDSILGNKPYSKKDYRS

With `CC(C(=O)NCCCN1CCOCC1)n1cccc1C(=O)c1ccccc1` (stereo not drawn), in test [1], the cell count turned out to be 572. The inhibition in test [1] is 2.7% (inactive); in test [3], -1.5% (inactive); in test [7] it was 17.2% (inactive); in test [8], 17% (inactive). Further, the inhibition of aggregation in test [2] is -8.2% (inactive). Moreover, the nuclei count in test [2] was 104%; in test [3], 94.2%. The fluorescence slope in test [4] was -0.549 (inactive); in test [6] it was 0.00579 (inactive). Besides, in test [5], the NADPH fluorescence slope was -3.4e-05 (inactive).
`Cc1cc(-c2ccccc2)c2nncn2n1`: in test [1], the cell count stood at 304. For the same molecule, the inhibition in test [1] was 0.9% (inactive); in test [3], 1.4% (inactive); in test [7], 18.1% (inactive); in test [8] it was 15.3% (inactive). In addition, the inhibition of aggregation in test [2] is -3% (inactive). Besides, the nuclei count in test [2] amounted to 108%; in test [3], 107%. Also, the fluorescence slope in test [4] was -0.492 (inactive); in test [6], 0.00457 (inactive). For the same molecule, the NADPH fluorescence slope in test [5] is -1.4e-05 (inactive).
For the molecule `Cc1cc2ncc(C(=O)Nc3ccccc3)c(C)n2n1`, in test [1], the cell count came out at 376. Besides, the inhibition in test [1] is 4.2% (inactive); in test [3] it was 27.5% (inactive); in test [7], 1.55% (inactive); in test [8] it was -14.2% (inactive). Moreover, the inhibition of aggregation in test [2] was -9.1% (inactive). Besides, the nuclei count in test [2] is 101%; in test [3], 93.8%. The results for the fluorescence slope in test [4] and in test [6] were -0.54 (inactive) and 0.00501 (inactive), respectively. The NADPH fluorescence slope in test [5] was -1.5e-05 (inactive).
`O=C(CN1CCN(C(=O)c2ccccc2)CC1)Nc1ncc(Br)cc1Br`: the cell count in test [1] worked out at 622. Further, the inhibition in test [1] is 7.6% (inactive); in test [3], 2.6% (inactive); in test [7] it was -7.57% (inactive); in test [8], 5.71% (inactive). In addition, the inhibition of aggregation in test [2] is -6.8% (inactive). For the same molecule, the nuclei count in test [2] was 95.9%; in test [3], 99.9%. Moreover, the fluorescence slope in test [4] was -0.45 (inactive); in test [6], 0.00598 (inactive). In addition, in test [5], the NADPH fluorescence slope is 3.1e-05 (inactive).
Turning to `CCCOc1ccc(-c2nnn(CC(=O)Nc3cccc(C(=O)OC)c3)n2)cc1`, the cell count in test [1] turned out to be 380. Moreover, the inhibition was -2.1% (inactive) in test [1], -27.4% (inactive) in test [3], 11.3% (inactive) in test [7] and -4.78% (inactive) in test [8]. In addition, the inhibition of aggregation in test [2] was -8.7% (inactive). The nuclei count in test [2] was 109%; in test [3] it was 112%. Besides, the fluorescence slope in test [4] is -0.503 (inactive); in test [6], 0.00964 (inactive). In addition, the NADPH fluorescence slope in test [5] was 0.000154 (inactive).
Take `COc1ccc(C2C3=C(CC(C)(C)CC3=O)Oc3ncn4nc(-c5cccnc5)nc4c32)cc1` (stereo not drawn): the cell count in test [1] was 474. For the same molecule, the inhibition is 2.7% (inactive) in test [1], -78.2% (inactive) in test [3], -0.431% (inactive) in test [7] and 17.2% (inactive) in test [8]. Besides, in test [2], the inhibition of aggregation was 2% (inactive). Besides, the nuclei count is 83.8% in test [2] and 144% in test [3]. Moreover, the figures for the fluorescence slope in test [4] and in test [6] were -0.327 (inactive) and 0.00713 (inactive), respectively. The NADPH fluorescence slope in test [5] was -2.3e-05 (inactive).
`COc1ccc(OC)c(CNC(=O)CCN2C(=O)COc3ccccc32)c1`: in test [1], the cell count came out at 663. The inhibition in test [1] was 14.4% (inactive); in test [3], -29.9% (inactive); in test [7], -19.9% (inactive); in test [8], -11.1% (inactive). The inhibition of aggregation in test [2] was 21.7% (inactive). Moreover, the nuclei count in test [2] is 64%; in test [3], 110%. Moreover, the figures for the fluorescence slope in test [4] and in test [6] were -0.479 (inactive) and 0.00555 (inactive), respectively. The NADPH fluorescence slope in test [5] is -6e-05 (inactive).
Turning to `O=C(COC(=O)c1ccc(S(=O)(=O)Nc2ccccc2)cc1)NCCN1C(=O)CSC1=O`, the cell count in test [1] is 396. For the same molecule, the inhibition is -3.1% (inactive) in test [1], -88.8% (inactive) in test [3], 0.13% (inactive) in test [7] and 19.9% (inactive) in test [8]. The inhibition of aggregation in test [2] was 2.9% (inactive). The nuclei count in test [2] came to 105%; in test [3] it was 117%. For the same molecule, the fluorescence slope in test [4] is -0.372 (inactive); in test [6], 0.0079 (inactive). For the same molecule, the NADPH fluorescence slope in test [5] is -8.7e-05 (inactive).
